The structures appear in SMILES notation.

One series deals with T1, Sigma non-opioid intracellular receptor 1 (Homo sapiens, UniProt Q99720). Kind of series: Displacement of [3H] Pentazocine from sigma 1 receptor in HEK293 cell membrane. The format is cell membranes. The conditions noted are these: read-out: Ki. In general terms: In a radioligand displacement assay an active substance lowers the binding of a labelled ligand.
T1 sequence (Q99720 whole entry): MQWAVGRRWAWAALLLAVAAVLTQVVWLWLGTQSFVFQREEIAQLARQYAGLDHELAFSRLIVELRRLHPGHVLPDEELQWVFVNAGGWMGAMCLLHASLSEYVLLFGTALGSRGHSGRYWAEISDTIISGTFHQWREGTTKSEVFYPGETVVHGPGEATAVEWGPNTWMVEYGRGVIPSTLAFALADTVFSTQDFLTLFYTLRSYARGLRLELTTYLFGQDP
With `Fc1cc(COC2CCN(Cc3cn4ccccc4n3)CC2)ccc1Cl`, the Ki amounted to 2.3 nM.

For `FC(F)(F)c1cccc(COC2CCN(Cc3cc4ccc(Cl)cc4[nH]3)CC2)c1`, the Ki amounted to 14 nM.

As to `Cc1ccccc1CO[C@H]1CCCN(Cc2cn3ccccc3n2)C1`, the Ki came to 503 nM.

Consider `Fc1ccc(COC2CCN(Cc3cc4ccc(Cl)cc4[nH]3)CC2)cc1F`, for which the Ki was determined as 8.1 nM.

As to `Fc1cc(COC2CCN(Cc3ccc4[nH]ncc4c3)CC2)ccc1Cl`, the Ki is 0.7 nM.

On to `COc1ccc(CN2CCO[C@H](COc3ccccc3)C2)cc1F`, for which the Ki is 41 nM.

As for `Cc1cccc(CO[C@H]2CCCN(Cc3ccc4c(cnn4C)c3)C2)n1`, the Ki is 1280 nM.

Consider `Cc1c(Cl)cccc1NC(=O)CN1CCC2(CCCN(Cc3ccc(F)c(F)c3)C2)C1` (stereo unspecified), for which the Ki came out at 19 nM.

With `Cn1ncc2cc(CN3CCO[C@H](COc4ccc(F)c(F)c4)C3)ccc21`, the Ki amounted to 23 nM.

Regarding `c1ccc(OC[C@@H]2CN(Cc3ccc4[nH]ccc4c3)CCO2)cc1`, the Ki came out at 44 nM.

Turning to `Cc1c(Cl)cccc1NC(=O)CN1CCC(OCc2ccc(Cl)c(F)c2)CC1`, the Ki was determined as 97 nM.

Turning to `Fc1cccc(CO[C@H]2CCCN(Cc3cn4ccccc4n3)C2)c1`, the Ki amounted to 490 nM.

For the compound `Fc1ccc(COC2CCN(Cc3ncc4ccccn34)CC2)cc1F`, the Ki worked out at 143 nM.

For `Cc1csc(OC[C@@H]2CN(Cc3cc4ccc(Cl)cc4[nH]3)CCO2)n1`, the Ki came out at 388 nM.

The target in a further series is T2, D(4) dopamine receptor (Homo sapiens) (UniProt P21917).
T2 sequence (whole entry): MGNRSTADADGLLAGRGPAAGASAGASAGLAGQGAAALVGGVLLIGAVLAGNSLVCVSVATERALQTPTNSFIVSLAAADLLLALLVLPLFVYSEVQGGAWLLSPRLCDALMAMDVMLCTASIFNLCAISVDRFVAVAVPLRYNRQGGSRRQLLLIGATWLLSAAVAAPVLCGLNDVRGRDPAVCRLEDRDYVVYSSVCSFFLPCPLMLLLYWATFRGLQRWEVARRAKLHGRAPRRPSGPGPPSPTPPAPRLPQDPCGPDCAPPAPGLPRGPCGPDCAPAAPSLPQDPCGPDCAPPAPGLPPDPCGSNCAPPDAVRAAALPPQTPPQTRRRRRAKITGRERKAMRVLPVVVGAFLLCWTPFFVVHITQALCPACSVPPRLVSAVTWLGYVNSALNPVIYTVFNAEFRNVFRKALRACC
The series can be described thus: Displacement of [3H]N-methylspiperone from D4 receptor in HEK293 cell membrane assessed as inhibition constant at 10 uM relative to control. The format is cell membranes. Also on record: scale not given: the % may be the effect or the level left.
Conditions: not given
Turning to `Cc1ccccc1CO[C@H]1CCCN(Cc2cn3ccccc3n2)C1`, the Activity worked out at 60%.

With `Cc1cccc(CO[C@H]2CCCN(Cc3cn4ccccc4n3)C2)n1`, the Activity was found to be 23%.

Regarding `Cc1cccc(CO[C@H]2CCCN(Cc3ccc4c(cnn4C)c3)C2)n1`, the Activity turned out to be 23%.

Turning to `Cc1c(Cl)cccc1NC(=O)CN1CCC2(CCCN(Cc3ccc(F)c(F)c3)C2)C1` (stereo unspecified), the Activity came to 23%.

The next series addresses T1, Sigma non-opioid intracellular receptor 1. The series can be described thus: Displacement of [3H] Pentazocine from sigma 1 receptor in HEK293 cell membrane assessed as inhibition constant relative to control. The format is cell membranes. Also on record: scale not given: the % may be the effect or the level left.
Conditions: not given
An outline of the steps:
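Competitive radioligand binding in membranes harvested from HEK293 cells, with one radioligand per target: [3H]N-methylspiperone for D2, D3 and D4; [3H]SCH23390 for D1 and D5; [3H]pentazocine for σ1; [3H]DTG for σ2. Ki derived from inhibition of binding, each run in triplicate.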
Turning to `Cc1csc(OC[C@@H]2CN(Cc3cn4ccccc4n3)CCO2)n1`, the Activity amounted to 6%.

With `Cc1cccc(CO[C@H]2CCCN(Cc3cn4ccccc4n3)C2)n1`, the Activity is 39%.

Tested on in the next series: not listed separately
The series can be described thus: Plasma protein binding in mouse assessed as unbound fraction.
Conditions: not given
Type of series: ADME. In short, it runs like this:
(§1)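 Plasma protein binding by equilibrium dialysis in human or mouse plasma, reported as fraction unbound (fu).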
As for `Fc1cc(COC2CCN(Cc3ccc4[nH]ncc4c3)CC2)ccc1Cl`, the Fu is given as 6.5%.

In a further series the target is T3, D(4) dopamine receptor (Homo sapiens, UniProt P21917).
T3 sequence (P21917 whole entry): T2 sequence (whole entry)
The series can be described thus: Displacement of [3H]N-methylspiperone from D4 receptor in HEK293 cell membrane. Type of series: cell membranes. The conditions noted are these: read-out: Ki.
On to `Cc1csc(OC[C@@H]2CN(Cc3cn4ccccc4n3)CCO2)n1`, for which the Ki came out at 1560 nM.

On to `COc1ccc(CN2CCO[C@H](COc3ccccc3)C2)cc1F`, for which the Ki is 5 nM.

For the compound `Cn1ncc2cc(CN3CCO[C@H](COc4ccc(F)c(F)c4)C3)ccc21`, the Ki was 28 nM.

On to `c1ccc(OC[C@@H]2CN(Cc3ccc4[nH]ccc4c3)CCO2)cc1`, for which the Ki turned out to be 3.3 nM.

As to `Fc1cccc(CO[C@H]2CCCN(Cc3cn4ccccc4n3)C2)c1`, the Ki is 1210 nM.

`Cc1csc(OC[C@@H]2CN(Cc3cc4ccc(Cl)cc4[nH]3)CCO2)n1`: the Ki is 169 nM.

The same series, now with this note: read-out: pKi (converted).
With `FC(F)(F)c1cccc(COC2CCN(Cc3cc4ccc(Cl)cc4[nH]3)CC2)c1`, the Ki was 209 nM.

Tested on in another series: not listed separately
The series can be described thus: Plasma protein binding in human assessed as unbound fraction. The format is ADME, cell-free.
Conditions: not given
An outline of the steps: as §1
As to `Fc1ccc(COC2CCN(Cc3cc4ccc(Cl)cc4[nH]3)CC2)cc1F`, the Fu is given as below 0.3%.

With `Fc1cc(COC2CCN(Cc3ccc4[nH]ncc4c3)CC2)ccc1Cl`, the Fu came to 7%.

Tested on in a further series: not listed separately
The series can be described thus: Intrinsic clearance in human liver microsomes. The format is ADME, Microsome. The note with it: read-out: CLH. In short, it runs like this:
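Intrinsic clearance measured in human liver microsomes. Hepatic clearance predicted from it with the well-stirred organ model, binding terms excluded.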
(Liver microsomes are a subcellular fraction often used to study metabolism.)
As for `Fc1cc(COC2CCN(Cc3ccc4[nH]ncc4c3)CC2)ccc1Cl`, the CLint scaled was found to be 26.3 mL/min/kg.

(Values after ChEMBL document CHEMBL5247621, “From dopamine 4 to sigma 1: Synthesis, SAR and biological characterization of a piperidine scaffold of σ1 modulators” (Eur J Med Chem, 2022).)
